The results in this text go back to ChEMBL document CHEMBL4043073, “Boronic Acid Modifications Enhance the Anti-Influenza A Virus Activities of Novel Quindoline Derivatives” (J Med Chem, 2017).

Activity calls are given as the source filed them. The rule behind the calls is not given here.

One series deals with A549. Briefly: Cytotoxicity against human A549 cells at 20 uM after 48 hrs by resazurin based fluorescence method. Format: cell-based. As to conditions: a549, 48 h. Put shortly:
(§1)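 Confluent MDCK, A549 or H1299 cells exposed in triplicate to compound for 48 h at 37 °C (A549/H1299 at 20 μM). Resazurin added to 0.2 mg/mL final for 16 h. Fluorescence read at ex 544 / em 595 nm; viability as % of untreated.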
(Alamar Blue is a resazurin reagent that responds to reducing activity.)

A further series deals with NCI-H1299. Briefly: Cytotoxicity against human H1299 cells at 20 uM after 48 hrs by resazurin based fluorescence method. Format: cell-based. As to conditions: nci-h1299, 48 h. Put shortly: as §1
Series [1] has as its system Influenza A virus. Briefly: Antiviral activity against Influenza A virus (A/Puerto Rico/8/34(H1N1)) infected in MDCK cells assessed as reduction in viral HA titer by measuring reduction in chicken RBC […] after 24 hrs by hemagglutination test. Format: functional, cell-based. Particulars: A/Puerto Rico/8/1934(H1N1). Put shortly: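 MDCK cells infected at MOI 3.0 (single-cycle) with PR8, Cal09 or swine H3N2 Minnesota, then treated with compound for 24 h. Supernatant HA titers were read by 2-fold serial dilution with an equal volume of 1% chicken RBCs, 60 min at 4 °C. Expressed as percent of untreated-cell HA titer; IC50 derived; n = 4.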

Series [2] in a line: Cytotoxicity against MDCK cells after 48 hrs by resazurin based fluorescence method. Format: cell-based, Canis lupus familiaris. Particulars: dog. Put shortly: as §1
In series [3] the test system is Influenza A virus. Briefly: Antiviral activity against Influenza A virus (A/Puerto Rico/8/34(H1N1)) infected in MDCK cells assessed as reduction in virus-induced cytopathic effect after 48 hrs by crystal violet staining based assay. Format: functional, cell-based. As to conditions: A/Puerto Rico/8/1934(H1N1). The procedure, abridged: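 MDCK cells infected with PR8 at MOI 0.1; compounds added in triplicate after inoculum removal. After 48 h cells were fixed with 4% formaldehyde and stained with 0.1% crystal violet. Dye was methanol-solubilised and read at 570 nm; IC50 was the concentration halving CPE.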
(Damage to the host cells serves as the signal in cytopathic effect assays.)

Series [4] concerns Influenza A virus (A/Puerto Rico/8/1934(H1N1)). Briefly: Inhibition of Influenza A virus (A/Puerto Rico/8/34(H1N1)) neuraminidase using MUNANA as substrate preincubated for 30 mins followed by substrate addition measured after 30 mins by fluorescence assay relative to control. The procedure, abridged: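 Inactivated PR8 virus supernatant mixed with compound (10 μM) in 33 mM MES […], 4 mM CaCl2 for 30 min at 37 °C. MUNANA (20 μM) was added for 30 min at 37 °C and the reaction stopped with glycine/ethanol pH 10.7. Fluorescence read at ex 360 / em 440 nm; zanamivir 10 μM as reference; n = 3.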

Series [5] deals with Influenza A virus. Nature of the series: Antiviral activity against Influenza A virus (A/Puerto Rico/8/34(H1N1)) infected in Kunming mouse assessed as pulmonary viral titer reduction at 10 mg/kg/day, po qd for 4 days measured on day 4 post last dose by crystal violet staining based plaque assay. As to conditions: A/Puerto Rico/8/1934(H1N1). Format: functional, organism-based. The procedure, abridged:
(§2)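 Female 4-week-old Kunming mice infected intranasally with PR8 (4 HAU/mouse). Oral gavage once daily began 2 h post-inoculation; placebo control. Mice euthanised on day 4; lungs homogenised in PBS and titrated by plaque assay on cell monolayers (agarose overlay, 3 days, crystal violet).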

Series [6] has as its system Influenza A virus. Briefly: Antiviral activity against Influenza A virus (A/Puerto Rico/8/34(H1N1)) infected in A549 cells assessed as reduction in localization of viral NP protein in nucleus at 10 uM preincubated with virus at 37 degC for 1 hr followed by viral adsorption at 4 degC for 1 hr and subsequent infection in A549 cells measured at 2 to 4 hrs post infection by FITC-staining based immunofluorescence microscopic method. It is filed as functional, cell-based. As to conditions: A/Puerto Rico/8/1934(H1N1). The procedure, abridged: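 PR8 (MOI 1.0) pretreated with 10 μM compound 1 h at 37 °C, adsorbed 1 h at 4 °C, then A549 cells were kept in infecting medium with 10 μM compound. Fixed with 4% paraformaldehyde at 2 or 4 h p.i., permeabilised with Triton X-100 and blocked. Anti-NP plus FITC secondary, confocal imaging; nuclear NP intensity per unit area quantified (n = 30 images).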

The nature of series [7]: Drug uptake in human A549 cell nucleus at 20 uM after 4 hrs by DAPI staining based confocal microscopic analysis. Format: ADME. Particulars: a549, 4 h. The procedure, abridged: (§3)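 A549 cells incubated with 20 μM compound 4 h at 37 °C, then fixed and DAPI-stained. Compound intrinsic fluorescence located by confocal microscopy.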
A short description of series [8]: Drug uptake in human A549 cells at 20 uM after 4 hrs by DAPI staining based confocal microscopic analysis. Format: ADME, cell-based. As to conditions: a549, 4 h. The procedure, abridged:
as §3

Series [9] concerns Influenza A virus. Briefly: Antiviral activity against Influenza A virus (A/Puerto Rico/8/34(H1N1)) infected in Kunming mouse assessed as intact columnar epithelium in bronchiole without inflammatory cell infiltration at 10 mg/kg/day, po qd for 4 days by hematoxylin and eosin staining based assay. Format: functional, organism-based. As to conditions: A/Puerto Rico/8/1934(H1N1).

In series [10] the test system is Influenza A virus. Briefly: Antiviral activity against Influenza A virus (A/Puerto Rico/8/34(H1N1)) infected in MDCK cells assessed as reduction in virus titer at 10 uM preincubated with virus for 1 hr followed by viral infection measured after 24 hrs by crystal violet staining based plaque assay. Format: functional, cell-based. As to conditions: A/Puerto Rico/8/1934(H1N1). Put shortly: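 PR8 (MOI 1.0) preincubated with compound (2.5–10 μM) 1 h at 37 °C, then used to infect MDCK cells. After adsorption, medium with the same compound concentration was added. At 24 h p.i. supernatant virus titer was measured by plaque assay; n = 3.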

Series [11] concerns Influenza A virus. Briefly: Antiviral activity against Influenza A virus (A/swine/Minnesota/02719/2009(H3N2)) infected in MDCK cells assessed as virus yeild reduction preincubated with virus at 37 degC for 1 hr followed by viral infection for 1 hr measured after 3 days by crystal violet staining based plaque assay. It is filed as functional, cell-based. The procedure, abridged: (§4)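 Plaque reduction: about 50–100 PFU/well of PR8, Cal09 or Minnesota preincubated with compound (0–10 μM) 1 h at 37 °C. Mixture then adsorbed to MDCK monolayers 1 h at 4 °C. Overlay was DMEM with 1.5% agarose, DEAE-dextran and 1 μg/mL TPCK-trypsin for 3 days at 37 °C. Glutaraldehyde fix, crystal violet stain, plaque count; IC50 derived; n = 4.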

The test system of series [12] is Influenza A virus (A/California/04/2009(H1N1)). Briefly: Antiviral activity against Influenza A virus (A/California/04/2009(H1N1)) infected in MDCK cells assessed as virus yeild reduction preincubated with virus at 37 degC for 1 hr followed by viral infection for 1 hr measured after 3 days by crystal violet staining based plaque assay. It is filed as functional, cell-based. Put shortly:
as §4

The nature of series [13]: Selectivity index, ratio of CC50 for MDCK cells to IC50 for Influenza A virus (A/Puerto Rico/8/34(H1N1)) infected in MDCK cells assessed as reduction in virus-induced cytopathic effect. Format: toxicity, cell-based. Particulars: dog, read-out: Ratio CC50/IC50.
Series [14] deals with Influenza A virus. Nature of the series: Antiviral activity against Influenza A virus (A/Puerto Rico/8/34(H1N1)) infected in MDCK cells assessed as virus yeild reduction preincubated with virus at 37 degreeC for 1 hr followed by viral infection for 1 hr measured after 3 days by crystal violet staining based plaque assay. It is filed as functional, cell-based. As to conditions: A/Puerto Rico/8/1934(H1N1). The procedure, abridged:
as §4

Series [15] in a line: Selectivity index, ratio of CC50 for MDCK cells to IC50 for Influenza A virus (A/Puerto Rico/8/34(H1N1)) infected in MDCK cells by plaque assay. It is filed as toxicity, cell-based. As to conditions: dog, read-out: Ratio CC50/IC50.
Series [16] concerns Influenza A virus. Nature of the series: Antiviral activity against Influenza A virus (A/Puerto Rico/8/34(H1N1)) infected in Kunming mouse assessed as intact columnar epithelium in bronchiole without inflammatory cell infiltration at 20 mg/kg/day, po qd for 4 days by hematoxylin and eosin staining based assay. As to conditions: A/Puerto Rico/8/1934(H1N1). Format: functional, organism-based.

Series [17] has as its system Influenza A virus. Nature of the series: Antiviral activity against Influenza A virus (A/Puerto Rico/8/34(H1N1)) infected in Kunming mouse assessed as survival rate at 20 mg/kg/day, po qd for 7 days measured on day 14 post infection (reference value: 30%). It is filed as functional. Particulars: A/Puerto Rico/8/1934(H1N1).
Series [18] concerns Influenza A virus. Nature of the series: Antiviral activity against Influenza A virus (A/Puerto Rico/8/34(H1N1)) infected in Kunming mouse assessed as viral titer reduction in lungs at 20 mg/kg/day, po qd for 4 days measured on day 4 post last dose by crystal violet staining based plaque assay. It is filed as functional, organism-based. Particulars: A/Puerto Rico/8/1934(H1N1). The procedure, abridged: as §2

A short description of series [19]: Drug uptake in human A549 cell membranes at 20 uM after 4 hrs by DAPI staining based confocal microscopic analysis. Particulars: a549, 4 h. Format: ADME. The procedure, abridged: as §3
Series [20] can be described thus: Drug uptake in human A549 cell cytoplasm at 20 uM after 4 hrs by DAPI staining based confocal microscopic analysis. It is filed as ADME. Particulars: a549, 4 h. Put shortly: as §3

For the molecule `O=C(Nc1ccc(Nc2c3ccccc3nc3c2[nH]c2ccccc23)cc1)c1ccc(B(O)O)cc1`, the Activity entry with A549 and in the series on NCI-H1299 was “Non-Toxic” in each case.
Consider `Nc1ccccc1Nc1c2ccccc2nc2c1[nH]c1ccccc12`, for which the outcome (in the series with Influenza A virus [1]; in the series on Influenza A virus [6]; in the series on Influenza A virus [9]; with Influenza A virus [11]; in series [12]; in the series on Influenza A virus [14]) was Active. The molecule also returned a CC50 at 48 h in series [2] of 37.9 µM. Further, the IC50 in the series with Influenza A virus [3] was 47.4 µM; in the series with Influenza A virus [10], 25.5 µM. Also, the inhibition entry in series [4] was “inactive”. Also, in the series on Influenza A virus [5], the outcome was inactive. The Drug uptake result in series [7] and in [8] was “Active” in each case. Moreover, the Activity result in the series on A549 and in the series on NCI-H1299 was “Non-Toxic” throughout. Also, the results for the selectivity ratio in series [13] and in series [15] were 0.8 and 1.5, respectively.
As to `O=C(Nc1cccc(Nc2c3ccccc3nc3c2[nH]c2ccccc23)c1)c1ccc(B(O)O)cc1`, the Activity result in the series on A549 and in the series on NCI-H1299 was “Non-Toxic” in each case.
The molecule `CC(=O)N[C@H]1[C@H]([C@H](O)[C@H](O)CO)OC(C(=O)O)=C[C@@H]1NC(=N)N` returned an inhibition in series [4] above 85%.
As for `Nc1cccc(Nc2c3ccccc3nc3c2[nH]c2ccccc23)c1`, the Activity result in the series on A549 and with NCI-H1299 was “Non-Toxic” in each case.
For `O=C(Nc1cccc(Nc2c3ccccc3nc3c2[nH]c2ccccc23)c1)c1cccc(B(O)O)c1`, the Activity result in the series with A549 and in the series with NCI-H1299 was “Non-Toxic” throughout.
Take `CCOC(=O)C1=C[C@@H](OC(CC)CC)[C@H](NC(C)=O)[C@@H](N)C1` [OSELTAMIVIR]: the result in the series with Influenza A virus [1], in the series on Influenza A virus [16], in the series on Influenza A virus [10] and with Influenza A virus [18] was Active. In [13], the selectivity ratio is 36.2. Moreover, the survival at 20 mg/kg/day in the series with Influenza A virus [17] worked out at 80%.
On to `O=C(Nc1ccccc1Nc1c2ccccc2nc2c1[nH]c1ccccc12)c1ccc(B(O)O)cc1`, for which the outcome with Influenza A virus [1], in the series on Influenza A virus [5], in the series on Influenza A virus [6], in the series with Influenza A virus [9], with Influenza A virus [10] and in the series on Influenza A virus [11] was Active. For the same molecule, the result (in series [12]; in the series on Influenza A virus [14]) was Active. Moreover, the CC50 at 48 h in series [2] was found to be 78.6 µM. The Drug uptake result was “Active” in [19], “Not Active” in [7], “Active” in [8] and “Active” in [20]. In addition, the inhibition in series [4] stood at 56%. In addition, the Activity entry in the series on A549 and in the series with NCI-H1299 was “Non-Toxic” throughout.
As to `Nc1ccc(Nc2c3ccccc3nc3c2[nH]c2ccccc23)cc1`, the Activity result in the series with A549 and in the series with NCI-H1299 was “Non-Toxic” each time.
For the molecule `O=C(Nc1ccc(Nc2c3ccccc3nc3c2[nH]c2ccccc23)cc1)c1cccc(B(O)O)c1`, the Activity entry with A549 and in the series with NCI-H1299 was “Non-Toxic” in each case.

By CC50 is commonly meant the concentration that lowers cell viability or growth by half. By IC50 is commonly meant the concentration that inhibits the measured activity by half. By inhibition is commonly meant the change of the read-out against control, counted positive when it falls.
